LYP act – activators of human LYP (PTPN22) phosphatase. Q9Y2R2. recombinant LYP, DiFMUP fluorescence; 0 = plate median, 100 = signal doubled. activation, % at 2 µM. actives 0.11% (n = 96,000). AID 697;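 active = activation at 2 µM above a set limit, the mean plus 5 SD, cut at about 37% in these data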
HIV Rev-RRE inh – disrupts HIV-1 Rev binding to RRE RNA | P05866 | Rev peptide-RRE RNA binding, FRET | inhibition, % at 8 µM | actives 0.79% (n = 97,000);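 active = inhibition above the screen-wide mean plus 3 SD, cut at about 35% in these data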;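 note: 0% = median DMSO wells and 100% = median Neomycin B control wells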
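Assay system: Rev peptide and RRE RNA, both fluorescently labelled; times: 5 min preincubation and 15 min binding, 25 °C; detection: FRET, ex 480 nm, em 540 and 671 nm; read-out basis: % inhibition from 671/540 nm acceptor-to-donor ratio, scaled between controls; benchmarks: DMSO low control, neomycin B high control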
LYP inh 2 – LYP (human) phosphatase inhibition; Q9Y2R2; recombinant LYP catalytic domain, DiFMUP fluorescence; inhibition, % at 2 µM; actives 0.21% (n = 96,000);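 active = inhibition at 2 µM at or above a set limit, the screen mean plus 3 SD, cut at about 24% in these data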;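 note: 0% = DMSO with enzyme and 100% = enzyme fully blocked by orthovanadate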
EphB4 antag – EphB4-ephrin-B2 interaction antagonism; EphB4 LBD / TNYL-RAW-Alexa532 peptide, fluorescence polarization; inhibition, % at 7 µM; actives 0.15% (n = 97,000); AID 720; P54760;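 active = inhibition above the screen-wide mean inhibition plus 3 SD, cut at about 15% in these data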;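 note: 0% = DMSO wells and 100% = excess unlabeled TNYL-RAW peptide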
FAK blocker – inhibitors of human focal adhesion kinase | biochemical FAK kinase activity assay | Q05397 | actives 0.84% (n = 97,000) | inhibition, %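 (tested at 7 µM)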 | AID 727;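 note: 0% = DMSO and 100% = reference compound high control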
PTPN22 act conf – LYP (PTPN22) phosphatase activation confirmation; shares compounds with LYP act; Recombinant LYP, DIFMUP fluorescence; zero set by plate's median compound well; activation, % at 2 µM; 100 tested, under 10 active; call rule not given here
FAK inh conf – confirmation of human focal adhesion kinase (FAK) inhibitors. actives 28% (n = 750). inhibition, % at 7 µM. shares compounds with FAK blocker. FAK kinase biochemical inhibition assay
* hit, by the source's call; . = not tested or not shown; [ ] = dose if it differs, or a comment. In the library only some 1.9% were active in any assay of this set; here they are far more common. Cut-off read from the data, not from the text of the source, unless noted: active = inhibition above about 19%; inactive = the rest.

SMILES	LYP act	HIV Rev-RRE inh	LYP inh 2	EphB4 antag	FAK blocker	PTPN22 act conf	others
CC(=O)Nc1ccc2[nH]c(C)cc(=O)c2c1	1	7	-1	-8	81*	.	FAK inh conf=6
CN1CCc2c(sc3ncn4nc(-c5ccccc5O)nc4c23)C1	-5	27	5	-1	23*	.	FAK inh conf=28*
O=C(NCc1ccc2c(c1)OCO2)c1cc2ccccc2o1	-1	9	0	3	4	.
O=C1N/C(=C/c2ccc(N3CCOCC3)cc2)C(=O)N1Cc1ccc(F)cc1	-4	5	3	-9	0	.
Cc1n[nH]c(C)c1CCc1nc2c3ccccc3nc(SCC(=O)Nc3ccccc3F)n2n1	3	7	-6	1	21*	.	FAK inh conf=16
COc1ccccc1-n1cnc2cc(NCc3ccccn3)ccc21	-14	4	16	3	9	.
CC1CCN(CCCNC(=O)c2ccc(CS(=O)(=O)Cc3ccccc3F)o2)CC1	-4	-2	1	-10	-2	.
O=c1nc2ccccc2c2n1CC(CN1CCN(c3ccccc3F)CC1)N2 (configuration not stated)	0	4	2	-1	2	.
O/N=C/c1cc(Br)ccc1OCc1ccc(F)cc1	1	15	5	8	18	.
CC(=O)Nc1sc2c(c1C(N)=O)CCCC2	45*	7	-42	3	16	10
CCCOC(=O)C1=C(C)NC2=C(C(=O)CCC2)C1c1cccs1 (configuration not stated)	-8	1	7	-1	13	.
CCCCOCCCn1c(-c2ccco2)nc2nc3ccccc3nc21	3	17	-3	3	1	.
COc1ccccc1NC(=O)CN1CCN(C(=O)c2ccco2)CC1	37*	-2	-38	-3	-1	0
O=C(CN1CCCCC1)Nc1cccc(Br)c1	9	1	-10	-8	-3	.
COC(=O)c1ccc(C)c(NS(=O)(=O)c2ccc3c(c2)OCCO3)c1	42*	2	-38	0	-4	-1
CN(C)c1ccc(/C=C(/NC(=O)c2ccccc2)C(=O)N/N=C/c2ccc([N+](=O)[O-])c(O)c2)cc1	1	5	-4	13	20*	.	FAK inh conf=5
CCCOc1ccccc1NC(=O)c1ccc(N)cc1	0	8	3	1	3	.
COc1ncnc2c1cnn2-c1ccccc1	38*	2	-38	0	-1	1
Cc1cc(=O)[nH]c2ccccc12	-4	9	7	12	5	.
C=CCn1c(N)cc(=O)nc1SCC(=O)NC(C)c1ccccc1 (configuration not stated)	2	5	-2	-5	0	.
CC1CCN(C(=O)c2scc3c2OCCO3)CC1	4	-2	-5	2	-2	.
CCn1c(-c2ccc3ncccc3c2)n[nH]c1=S	42*	3	-39	-2	2	3
O=S(=O)(c1ccc(Oc2ccc(-c3nnco3)cc2)nc1)N1CCC(Cc2ccccc2)CC1	2	-7	2	-9	19*	.	FAK inh conf=8
Cc1nonc1NCn1nnc2ccccc21	18	3	-16	2	1	.
CCOC(=O)C1CCN(Cc2coc3c(Cl)cc(Cl)cc3c2=O)CC1	39*	3	-39	2	-4	-1
SMILES	LYP act	HIV Rev-RRE inh	LYP inh 2	EphB4 antag	FAK blocker	PTPN22 act conf	others
Cc1cc(C(=O)N/N=C/c2cccc([N+](=O)[O-])c2)c(C)o1	-2	-3	4	-6	3	.
CCOC(=O)CSc1nc2c(sc(=S)n2Cc2ccco2)c(=O)n1-c1ccccc1	-7	11	5	10	11	.
O=C(COC(=O)c1cccc(C(=O)OCC(=O)c2ccc(Br)cc2)n1)c1ccc(Br)cc1	41*	3	-47	-5	1	-10
N#C/C(=N\Nc1c(Cl)cccc1Cl)C(=O)NN	2	6	-3	-3	45*	.	FAK inh conf=33*
Cc1cc(C)nc(SCC(=O)Oc2ccc3oc(=O)cc(C)c3c2)n1	6	7	-8	-11	1	.
CCN(CC)C(=O)CSc1nc2c(sc(=S)n2Cc2ccco2)c(=O)n1-c1ccccc1	-8	7	9	12	20*	.	FAK inh conf=4
COC(=O)C1=C(C)NC(=O)CC1c1cc(Br)ccc1F (configuration not stated)	38*	-2	-43	-2	3	-3
CCCc1cc(C(N)=O)c(NC(=O)C2CCCO2)s1 (configuration not stated)	-11	8	8	0	1	.
CC1(C)CC(=O)C2=C(C1)N(Cc1ccco1)C(=O)C2(NC(=O)c1cccnc1)C(F)(F)F (configuration not stated)	4	5	-4	4	1	.
COC(=O)c1ccc(-c2cc(C(=O)O)c3cc4c(cc3n2)OCCO4)cc1	2	4	-4	-2	-1	.
Cc1ccc(Cl)cc1NC(=O)c1cccc(OC(F)F)c1	40*	6	-46	7	2	7
C=CCN1C(=O)/C(=C2/Sc3ccccc3N2C)SC1=Nc1ccccc1C	-9	1	11	0	0	.
CSc1nc(-c2ccccc2)nn1C(=O)c1ccccc1	52*	6	-48	-7	4	-2
COc1ccc(CN(C(=S)Nc2ccccc2)C2CC(=O)N(c3ccc(Cl)cc3)C2=O)cc1 (configuration not stated)	-2	5	5	-10	87*	.	FAK inh conf=1
O=c1c2c(nc3cc(-c4cccc(Cl)c4)[nH]n13)CCC2	43*	3	-37	9	-2	-5
O=C(Nc1cccc(NC(=O)c2ccc(Br)o2)n1)c1ccc(Br)o1	-7	1	8	1	26*	.	FAK inh conf=12
O=C(Nc1ccc2c(c1)OCCO2)C1CCCN(S(=O)(=O)c2cccc3nsnc23)C1 (configuration not stated)	42*	7	-47	-1	1	-5
Cc1c(NC(=O)c2cc(-c3cccs3)on2)c(=O)n(-c2ccccc2)n1C	3	2	-6	0	-3	.
O=C(Nc1ccc2c(c1)C(=O)N(CC1CCCO1)C2=O)c1ccc(Cl)c(Cl)c1 (configuration not stated)	37*	17	-33	1	2	1
CCCc1cc(C(N)=O)c(NC(=O)c2ccco2)s1	0	7	-1	-1	27*	.	FAK inh conf=10
CCN(CC)c1ccc2cc(-c3nc4ccccc4[nH]3)c(=O)oc2c1	-6	135*[fluorescence artefact?]	4	-4	53*	.	FAK inh conf=31*
O=C1c2ccccc2NC(c2ccccn2)N1c1ccccc1F (configuration not stated)	-5	7	3	1	2	.
CCOc1cc(NC(=S)NCC2CCCO2)c(OCC)cc1NC(=O)c1ccccc1C (configuration not stated)	10	-1	-7	-4	0	.
